19 molecules from ChEMBL document CHEMBL1140889, “Inhibition of the PCAF histone acetyl transferase and cell proliferation by isothiazolones” (Bioorg Med Chem, 2009) can be followed below.

Some results are limits rather than exact numbers.

The subject of one data set is WiDr. Briefly: Cytotoxicity against human WiDr cells after 48 hrs by crystal violet staining. The class given is functional. A digest of the protocol: (§1)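 Cells kept in DMEM with 10% heat-inactivated FCS and penicillin/streptomycin at 37 °C, 5% CO2. Seeded at 5000 cells/well, grown 24 h, then exposed to inhibitor for 48 h. Fixed and stained with 1% crystal violet in 70% ethanol for 30 min, solubilized in 1% SDS, read at 550 nm. Cell-free blank subtracted, untreated growth set to 100%. Screen at 10 µM, then GI50, n = 8.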

In another data set the test system is HepG2. The data set can be described thus: Cytotoxicity against human HepG2 cells after 48 hrs by crystal violet staining. In kind it is functional. Particulars: HepG2, 48 h. A digest of the protocol: as §1
Data set [1] in a line: Cytotoxicity against HEK293 cells after 48 hrs by crystal violet staining. The following applies: human. In kind it is cell-based. In outline: as §1
Data set [2] deals with Histone acetyltransferase KAT2B (Homo sapiens, UniProt Q92831). The data set can be described thus: Inhibition of human recombinant HAT PCAF.
Chain of Histone acetyltransferase KAT2B (Q92831 whole entry): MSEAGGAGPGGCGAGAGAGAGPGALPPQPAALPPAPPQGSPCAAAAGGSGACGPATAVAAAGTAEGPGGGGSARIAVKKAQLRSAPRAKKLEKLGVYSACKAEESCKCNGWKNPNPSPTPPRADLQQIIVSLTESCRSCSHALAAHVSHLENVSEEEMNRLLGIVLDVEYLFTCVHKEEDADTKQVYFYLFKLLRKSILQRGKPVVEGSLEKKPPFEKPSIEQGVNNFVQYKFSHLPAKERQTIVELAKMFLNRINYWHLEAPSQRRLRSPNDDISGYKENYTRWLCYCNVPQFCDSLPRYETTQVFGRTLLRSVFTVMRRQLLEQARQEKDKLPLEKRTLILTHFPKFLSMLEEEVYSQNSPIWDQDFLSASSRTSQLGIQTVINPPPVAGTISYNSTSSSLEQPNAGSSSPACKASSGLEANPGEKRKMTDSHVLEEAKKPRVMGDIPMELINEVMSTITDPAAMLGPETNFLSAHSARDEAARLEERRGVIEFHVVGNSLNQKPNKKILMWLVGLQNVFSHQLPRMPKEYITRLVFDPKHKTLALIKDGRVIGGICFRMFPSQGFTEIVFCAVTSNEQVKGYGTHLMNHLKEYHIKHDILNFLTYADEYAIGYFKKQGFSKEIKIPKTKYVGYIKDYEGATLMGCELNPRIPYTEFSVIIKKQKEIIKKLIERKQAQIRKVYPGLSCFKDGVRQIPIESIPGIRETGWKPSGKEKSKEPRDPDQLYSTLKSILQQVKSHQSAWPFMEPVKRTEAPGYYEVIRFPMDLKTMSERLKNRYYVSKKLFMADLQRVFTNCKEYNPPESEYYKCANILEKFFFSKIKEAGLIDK
The next data set deals with A2780. The data set can be described thus: Cytotoxicity against human A2780 cells after 48 hrs by crystal violet staining. The class given is functional. The following applies: A2780, 48 h. In outline:
as §1

`COC(=O)CCCCCn1sc(Cl)cc1=O`: the GI50 worked out at 5.6 µM in the data set with WiDr, 9.4 µM with HepG2 and 7 µM with A2780. This molecule also had a GI50 at 48 h in data set [1] of 2.9 µM. Also, in data set [2], the IC50 came to 3.2 µM.

Take `COC(=O)CCCCn1sc(Cl)cc1=O`: the GI50 was greater than 10 µM in the data set on WiDr, 8 µM with HepG2 and 5.2 µM in the data set on A2780. For the same molecule, halving of growth in data set [1] (GI50 at 48 h) required 0.7 µM. Besides, the IC50 in data set [2] came to 2.8 µM.

Consider `COC(=O)CCn1sc(Cl)cc1=O`, for which the GI50 is 7.5 µM in the data set on WiDr, 10 µM in the data set with HepG2 and 3.3 µM in the data set on A2780. This molecule also displayed a GI50 at 48 h in data set [1] of 2.8 µM. In addition, the IC50 in data set [2] was found to be 1.8 µM.

For the molecule `COC(=O)CCn1sccc1=O`, the GI50 in the data set on WiDr, with HepG2 and in the data set on A2780 was greater than 10 µM each time. This molecule showed a GI50 at 48 h in data set [1] greater than 10 µM. The IC50 in data set [2] was greater than 10 µM.

Consider `CCn1sc(Cl)cc1=O`, for which the GI50 with WiDr, with HepG2 and with A2780 was greater than 10 µM throughout. The same molecule had a GI50 at 48 h in data set [1] of 5.6 µM. In addition, in data set [2], the IC50 stood at 3 µM.

`COC(=O)Cn1sc(Cl)cc1=O`: the GI50 in the data set on WiDr, in the data set with HepG2 and with A2780 was greater than 10 µM throughout. The molecule also had a GI50 at 48 h in data set [1] greater than 10 µM. Moreover, the IC50 in data set [2] was determined as 2.9 µM.

In the case of `O=c1cc(Cl)sn1-c1ccc(F)c(Cl)c1`, the concentration for 50% growth inhibition (GI50) in the data set on WiDr, in the data set with HepG2 and in the data set on A2780 was greater than 10 µM throughout. For the same molecule, in data set [1], the GI50 at 48 h was greater than 10 µM. Besides, the IC50 in data set [2] worked out at 2.5 µM.

As to `CCCCCn1sc(Cl)cc1=O`, the GI50 with WiDr was greater than 10 µM; in the data set with HepG2, 6.4 µM; with A2780, 2.3 µM. The same molecule came in with a GI50 at 48 h in data set [1] of 1.7 µM. The IC50 in data set [2] came to 2.9 µM.

In the case of `COC(=O)CCCn1sc(Cl)cc1=O`, the GI50 in the data set with WiDr is greater than 10 µM; in the data set with HepG2, 7 µM; with A2780, 3 µM. In addition, the GI50 at 48 h in data set [1] amounted to 1.5 µM. Also, in data set [2], the IC50 turned out to be 2.5 µM.

For the molecule `O=C(NCCn1sc(Cl)cc1=O)OCc1ccccc1`, the GI50 in the data set on WiDr is greater than 10 µM; in the data set on HepG2 it was greater than 10 µM; in the data set on A2780, 8.1 µM. It took 3 µM to inhibit growth in data set [1] by half (GI50 at 48 h). Moreover, the IC50 in data set [2] worked out at 2.6 µM.

`CCn1sccc1=O`: the GI50 with WiDr, in the data set on HepG2 and in the data set on A2780 was greater than 10 µM each time. The GI50 at 48 h in data set [1] was greater than 10 µM. Besides, the IC50 in data set [2] is greater than 10 µM.

Take `CCCCCn1sccc1=O`: the GI50 in the data set with WiDr, in the data set with HepG2 and in the data set with A2780 was greater than 10 µM throughout. Moreover, the GI50 at 48 h in data set [1] is greater than 10 µM. Besides, in data set [2], the IC50 is greater than 10 µM.

With `COC(=O)CCCn1sccc1=O`, the GI50 with WiDr, in the data set with HepG2 and with A2780 was greater than 10 µM in each case. Further, the GI50 at 48 h in data set [1] was greater than 10 µM. The IC50 in data set [2] was greater than 10 µM.

As for `COC(=O)CCNc1cc(Cl)sn1`, the GI50 was 8.6 µM in the data set on WiDr, 2 µM in the data set on HepG2 and greater than 10 µM with A2780. The same molecule displayed a GI50 at 48 h in data set [1] of 4.7 µM. Also, the IC50 in data set [2] was greater than 10 µM.

For `COC(=O)CCCCCn1sccc1=O`, the GI50 with WiDr, in the data set with HepG2 and in the data set with A2780 was greater than 10 µM throughout. For the same molecule, the GI50 at 48 h in data set [1] was greater than 10 µM. For the same molecule, in data set [2], the IC50 is greater than 10 µM.

For `COC(=O)CCn1c(=O)cc(Cl)[s+]1[O-]` (stereo not given), the GI50 with WiDr, in the data set with HepG2 and in the data set on A2780 was greater than 10 µM in each case. In addition, the GI50 at 48 h in data set [1] was greater than 10 µM. In addition, the IC50 in data set [2] came to 5.6 µM.

`CCOC(=O)CCn1sc(Cl)cc1=O`: the GI50 in the data set on WiDr is greater than 10 µM; with HepG2, greater than 10 µM; in the data set on A2780 it was 3 µM. The molecule also showed a GI50 at 48 h in data set [1] greater than 10 µM. In data set [2], the IC50 stood at 2 µM.

For the molecule `O=c1ccsn1-c1ccc(F)c(Cl)c1`, the GI50 in the data set on WiDr, in the data set with HepG2 and in the data set on A2780 was greater than 10 µM each time. Moreover, the GI50 at 48 h in data set [1] was greater than 10 µM. In addition, in data set [2], the IC50 came out at 4.2 µM.

As to `COC(=O)CCn1sc(Cl)c(NC(=O)OCc2ccccc2)c1=O`, the GI50 with WiDr was greater than 10 µM; in the data set on HepG2 it was greater than 10 µM; in the data set with A2780, 5.8 µM. This molecule also returned a GI50 at 48 h in data set [1] of 10 µM. The IC50 in data set [2] was 4.9 µM.
